Data published in ChEMBL document CHEMBL1128448, “Synthesis and antifungal activity of new azole derivatives containing an N-acylmorpholine ring” (1995).
≈ marks a conversion by molar mass, not a printed value.

Assays:
[1] = test system: Aspergillus fumigatus; test: In vitro evaluation of minimum inhibitory concentration against Aspergillus fumigatus 33; format: functional
In short: (§1)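 Stocks are 800 μg/mL in 50% ethanol. Each plate gets 10 μL of inoculum at 10^5 cfu/mL. Incubation at 25 °C, 48 h for yeasts and 120 h for dermatophytes and molds. Organisms are ATCC strains or clinical isolates.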

[2] = test system: Aspergillus niger; test: In vitro evaluation of minimum inhibitory concentration against Aspergillus niger 18; format: functional; conditions: Aspergillus niger; read-out: MIC; in short: as §1
[3] = test system: Pichia kudriavzevii; test: In vitro evaluation of minimum inhibitory concentration against Candida krusei 70; format: functional; conditions: Pichia kudriavzevii; read-out: MIC; in short: as §1
[4] = test system: Candida parapsilosis; test: In vitro evaluation of minimum inhibitory concentration against Candida parapsilosis 61; format: functional; in short: as §1
[5] = test system: Candida tropicalis; test: In vitro evaluation of minimum inhibitory concentration against Candida tropicalis 2.11; format: functional; in short: as §1
[6] = test system: Kluyveromyces marxianus; test: In vivo Evaluation of minimum inhibitory concentration against Candida pseudotropicalis 13; format: functional; in short: as §1
[7] = test system: Mus sp.; test: In vivo evaluation of % survival rate after peroral administration on 3rd day at dose 0.5 mg/kg; format: functional; conditions: route oral
[8] = test system: Mus sp.; test: In vivo evaluation of % survival rate after peroral administration on 3rd day at dose 1 mg/kg; format: functional; conditions: for Survival: route oral, 1 mg/kg
[9] = test system: Mus sp.; test: In vivo evaluation of % survival rate after peroral administration on 5th day at dose 0.5 mg/kg; format: functional; conditions: route oral
[10] = test system: Mus sp.; test: In vivo evaluation of % survival rate after peroral administration on 5th day at dose 1 mg/kg; format: functional; conditions: route oral, 1 mg/kg
[11] = test system: Mus musculus; test: In vivo evaluation of % survival rate after peroral administration on 7th day at dose 0.5 mg/kg; format: functional; conditions: route oral, 0.5 mg/kg
[12] = test system: Mus sp.; test: In vivo evaluation of % survival rate after peroral administration on 7th day at dose 1 mg/kg; format: functional; conditions: route oral, 1 mg/kg
[13] = test system: Mus sp.; test: In vivo evaluation of % survival rate after peroral administration on 9th day at dose 0.5 mg/kg; format: functional; conditions: route oral, 0.5 mg/kg
[14] = test system: Mus sp.; test: In vivo evaluation of % survival rate after peroral administration on 9th day at dose 1 mg/kg; format: functional; conditions: route oral, 1 mg/kg
[15] = test system: Microsporum canis; test: In vitro evaluation of minimum inhibitory concentration against Microsporum canis 47; format: functional; in short: as §1
[16] = test system: Nannizzia gypsea; test: In vitro evaluation of minimum inhibitory concentration against Microsporum gypseum 22; format: functional; in short: as §1
[17] = test system: Rattus norvegicus; test: In vivo evaluation of antifungal activity against vaginal candidosis in rat at dose 0.1 mg/kg on 10th day; format: functional
In short: (§2)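 Groups of 10 female Wistar rats given estradiol 25 mg/kg sc on day -5, then vaginally inoculated with C. albicans on day 0. Infection is confirmed by culture of day-3 swabs. Compound is dosed orally once daily on days 3–5; controls get vehicle. Cure is scored by culture of vaginal swabs taken on days 10 and 15.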

[18] = test system: Rattus norvegicus; test: In vivo evaluation of antifungal activity against vaginal candidosis in rat at dose 0.1 mg/kg on 15th day; format: functional; in short: as §2
[19] = test system: Rattus norvegicus; test: In vivo evaluation of antifungal activity in against vaginal candidosis in rat at dose 0.25 mg/kg on 10th day; format: functional
In short: (§3)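 Groups of 10 female Wistar rats given estradiol 25 mg/kg sc on day -5, infected intravaginally with C. albicans by sterile swab on day 0; infection confirmed on day 3 by swab culture (TSB, then Sabouraud agar). Oral dosing once daily on days 3, 4, 5; vehicle controls. Vaginal swabs cultured on days 10 and 15; read-out % cured (culture-negative).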

[20] = test system: Rattus norvegicus; test: In vivo evaluation of antifungal activity in against vaginal candidosis in rat at dose 0.25 mg/kg on 15th day; format: functional; in short: as §3
[21] = test system: Nakaseomyces glabratus; test: In vitro evaluation of minimum inhibitory concentration against Torulopsis glabrata 78; format: functional; in short: as §1
[22] = test system: Trichophyton benhamiae; test: In vitro evaluation of minimum inhibitory concentration against Trichophyton mentagrophytes 23; format: functional, Arthroderma benhamiae; in short: as §1
[23] = test system: Trichophyton rubrum; test: In vitro evaluation of minimum inhibitory concentration against Trichophyton rubrum 90; format: functional; in short: as §1
[24] = test system: Rhodotorula mucilaginosa; test: In vitro evaluation of minimum inhibitory concentration against Rhodotorula rubra 16; format: functional; in short: as §1
[25] = test system: Aspergillus flavus; test: In vitro evaluation of minimum inhibitory concentration against Aspergillus flavus 19; format: functional; conditions: Aspergillus flavus; read-out: MIC; in short: as §1
[26] = test system: Candida albicans; test: In vitro evaluation of minimum inhibitory concentration against Candida albicans 76; format: functional; in short: as §1
[27] = test system: Candida albicans; test: In vivo evaluation of minimum inhibitory concentration against Candida albicans 406; format: functional
In short: (§4)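 Broth macrodilution MIC following NCCLS M27-P, in RPMI-1640 buffered with 0.165 M MOPS. Fluconazole was dissolved in water and other drugs in DMSO. C. parapsilosis ATCC 22019 served as the reference strain in every run. MIC was the lowest concentration giving turbidity at or below the 80% inhibition standard.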

[28] = test system: Candida albicans; test: In vivo evaluation of minimum inhibitory concentration against Candida albicans 60; format: functional; in short: as §4
[29] = test system: Meyerozyma guilliermondii; test: In vitro evaluation of minimum inhibitory concentration against Candida guilliermondii 26; format: functional; in short: as §1
[30] = test system: Nakaseomyces glabratus; test: In vivo Evaluation of minimum inhibitory concentration against Torulopsis glabrata 78; format: functional; conditions: in the assay text read “In vitro” for “In vivo”; in short: as §1
[31] = test system: Kluyveromyces marxianus; test: In vitro evaluation of minimum inhibitory concentration against Candida pseudotropicalis 13; format: functional; in short: as §1
[32] = test system: Mus musculus; test: In vivo evaluation of % survival rate after peroral administration on 3rd day at dose 5 mg/kg; format: functional; conditions: route oral
[33] = test system: Mus musculus; test: In vivo evaluation of % survival rate after peroral administration on 5th day at dose 5 mg/kg; format: functional; conditions: route oral
[34] = test system: Mus musculus; test: In vivo evaluation of % survival rate after peroral administration on 9th day at dose 5 mg/kg; format: functional; conditions: route oral
[35] = test system: Mus musculus; test: In vivo evaluation of % survival rate after peroral administration on 7th day at dose 5 mg/kg; format: functional; conditions: route oral
[36] = test system: Rattus norvegicus; test: In vivo evaluation of antifungal activity against vaginal candidosis in rat at dose 0.25 mg/kg on 10th day; format: functional; in short: as §3
[37] = test system: Rattus norvegicus; test: In vivo evaluation of antifungal activity against vaginal candidosis in rat at dose 0.5 mg/kg on 10th day; format: functional
In short: (§5)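 Female Wistar rats, 10 per group, received estradiol 25 mg/kg sc on day -5. On day 0 they were infected intravaginally with C. albicans by sterile swab. Infection was confirmed on day 3 by culturing the swab in TSB and then on Sabouraud agar. Oral dosing was once daily on days 3, 4 and 5; controls got vehicle only. Vaginal swabs taken on days 10 and 15 were cultured and read the next day.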

[38] = test system: Rattus norvegicus; test: In vivo evaluation of antifungal activity against vaginal candidosis in rat at dose 0.5 mg/kg on 15th day; format: functional; in short: as §5
[39] = test system: Rattus norvegicus; test: In vivo evaluation of antifungal activity against vaginal candidosis in rat at dose 0.25 mg/kg on 15th day; format: functional; in short: as §3
[40] = Candida tropicalis, read-out: MIC

C[C@H]1N(C(=O)c2ccc(C(F)(F)F)cc2)CCO[C@@]1(Cn1cncn1)c1ccc(F)cc1F (stereo in doubt)
MIC [1]: 10 µg/mL (≈ 21.4 µM)
MIC [2]: 40 µg/mL (≈ 85.8 µM)
MIC [3]: 80 µg/mL (≈ 172 µM)
MIC [4]: 2.5 µg/mL (≈ 5.36 µM)
MIC [5, 40]: > 80 µg/mL
MIC [6]: 40 µg/mL (≈ 85.8 µM)
survival at 0.5 mg/kg [7]: 100%
survival at 1 mg/kg ([8]; Mus sp., po): 100%
survival at 0.5 mg/kg [9]: 100%
Survival [10]: 100%
Survival [11]: 100%
Survival [12]: 100%
Survival [13]: 100%
Survival [14]: 100%
MIC [15]: 10 µg/mL (≈ 21.4 µM)
MIC [16]: 20 µg/mL (≈ 42.9 µM)
Cure rate [17]: 10%
Cure rate [18]: 20%
Cure rate [19]: 40%
Cure rate [20]: 60%
MIC [21]: 40 µg/mL (≈ 85.8 µM)
MIC [22]: 10 µg/mL (≈ 21.4 µM)
MIC [23]: 10 µg/mL (≈ 21.4 µM)
MIC [24]: >80 µg/mL
MIC [25]: > 80 µg/mL

C[C@H]1N(C(=O)c2ccc(C(F)(F)F)cc2)CC(=O)O[C@@]1(Cn1cncn1)c1ccc(Cl)cc1Cl (stereo in doubt; (+)-32a)
MIC [26]: >80 µg/mL
MIC [27]: >80 µg/mL
MIC [28]: >80 µg/mL
MIC [29]: >80 µg/mL
MIC [4]: >80 µg/mL
MIC [5]: >80 µg/mL
Survival [8]: 0%
Survival [10]: 0%
Survival [12]: 0%
Survival [14]: 0%
MIC [30]: > 80 µg/mL
MIC [31]: >80 µg/mL

C[C@H]1N(C(=O)c2ccc(C(F)(F)F)cc2)C[C@H](O)O[C@@]1(Cn1cncn1)c1ccc(F)cc1F (stereo in doubt; (+)-39a)
MIC [27]: >80 µg/mL
MIC [28]: >80 µg/mL
MIC [4]: >80 µg/mL
survival at 5 mg/kg [32]: 40%
survival at 5 mg/kg [33]: 0%
survival at 5 mg/kg [34]: 0%
MIC [31]: >80 µg/mL
survival at 5 mg/kg [35]: 0%

C[C@H]1N(C(=O)c2ccc(C(F)(F)F)cc2)CC(=O)O[C@@]1(Cn1cncn1)c1ccc(Cl)cc1Cl (stereo in doubt; (-)-32a)
MIC ([1]; Aspergillus fumigatus, read-out: MIC): > 80 µg/mL
MIC [2]: > 80 µg/mL
MIC [26]: 20 µg/mL (≈ 39 µM)
MIC [27]: 5 µg/mL (≈ 9.74 µM)
MIC [28]: 10 µg/mL (≈ 19.5 µM)
MIC ([29]; Meyerozyma guilliermondii, read-out: MIC): 80 µg/mL (≈ 156 µM)
MIC [3]: > 80 µg/mL
MIC ([4]; Lodderomyces parapsilosis, read-out: MIC): 40 µg/mL (≈ 77.9 µM)
MIC [5, 40]: 40 µg/mL (≈ 77.9 µM)
Survival [8]: 100%
Survival [10]: 100%
Survival [12]: 70%
Survival [14]: 10%
MIC ([15]; Microsporum canis, read-out: MIC): > 80 µg/mL
MIC ([16]; Nannizzia gypsea, read-out: MIC): > 80 µg/mL
Cure rate [36]: 70%
Cure rate [37]: 80%
Cure rate [38]: 100%
MIC ([21]; Nakaseomyces glabratus, read-out: MIC): > 80 µg/mL
MIC ([22]; Trichophyton benhamiae, read-out: MIC): > 80 µg/mL
MIC ([23]; Trichophyton rubrum, read-out: MIC): > 80 µg/mL
MIC ([24]; Rhodotorula mucilaginosa, read-out: MIC): > 80 µg/mL
MIC [31]: 10 µg/mL (≈ 19.5 µM)
MIC [25]: > 80 µg/mL
Cure rate [39]: 70%
